Ki, Intrinsic activity and Activity data for 25 molecules are collected here from ChEMBL document CHEMBL1140829, “1-Aminoindanes as novel motif with potential atypical antipsychotic properties” (Bioorg Med Chem Lett, 2008).

Data set [1] concerns the target Voltage-gated inwardly rectifying potassium channel KCNH2 (Homo sapiens, UniProt Q12809). The data set is described as follows: Displacement of [3H]dofetilide from human ERG channel expressed in HEK293 cells. In kind it is cell-based. (In general: In a radioligand displacement assay an active substance lowers the binding of a labelled ligand.)
For data set [2], the target named is 5-hydroxytryptamine receptor 2A (Homo sapiens, UniProt P28223). The data set is described as follows: Displacement of [3H]ketanserin from human 5HT2A receptor expressed in Swiss 3T3 cells. In kind it is cell-based. An outline of the steps:
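Membranes from Swiss 3T3 cells expressing human 5-HT2A, labeled with [3H]ketanserin, incubated with or without varying compound concentrations. Vacuum filtration separated unbound label; bound label read by liquid scintillation. IC50 from nonlinear-regression fit of concentration vs percent inhibition of specific binding. Ki reported as geometric mean of at least three experiments.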

Data set [3] has as its target T1, Alpha-1A adrenergic receptor (Rattus norvegicus, UniProt P43140).
T1 sequence (P43140 whole entry): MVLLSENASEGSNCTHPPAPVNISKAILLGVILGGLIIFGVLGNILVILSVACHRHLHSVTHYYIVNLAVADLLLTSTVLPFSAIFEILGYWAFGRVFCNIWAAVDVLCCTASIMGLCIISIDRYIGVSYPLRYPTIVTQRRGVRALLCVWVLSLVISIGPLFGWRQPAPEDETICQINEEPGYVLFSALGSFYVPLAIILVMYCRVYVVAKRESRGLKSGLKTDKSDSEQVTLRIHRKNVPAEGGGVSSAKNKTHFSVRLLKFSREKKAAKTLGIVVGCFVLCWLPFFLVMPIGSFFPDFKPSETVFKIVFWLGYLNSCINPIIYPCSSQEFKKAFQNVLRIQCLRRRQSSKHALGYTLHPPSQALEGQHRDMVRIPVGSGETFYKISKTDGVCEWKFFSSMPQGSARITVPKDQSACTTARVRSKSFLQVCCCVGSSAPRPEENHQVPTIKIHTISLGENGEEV
The data set is described as follows: Displacement of [3H]prazosin from rat adrenergic alpha1A receptor expressed in fibroblast cells. Type of data set: cell-based. The gist of the method:
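Cloned rat alpha1a receptor in fibroblast cell membranes; [3H]prazosin as radioligand, incubated with or without a range of compound concentrations. Filtration under vacuum removed free label; bound measured by liquid scintillation counting. Percent inhibition of specific binding vs concentration fit by nonlinear regression for IC50.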

For data set [4], the target named is T2, D(2) dopamine receptor (Homo sapiens, UniProt P14416). The data set is described as follows: Displacement of [3H]spiperone from human D2L receptor expressed in CHO cells. In kind it is cell-based. The gist of the method:
(§1)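 Radioligand competition binding on cloned human receptor membranes: [3H]8-OH-DPAT for 5-HT1A; CHO-cell D2L membranes with [3H]spiperone. Membranes plus radioligand with or without varying compound concentrations. Bound and free separated by vacuum filtration; bound counted by liquid scintillation. Concentration–percent inhibition of specific binding fit by nonlinear regression to IC50.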

The target of data set [5] is T3, 5-hydroxytryptamine receptor 1A (Homo sapiens, UniProt P08908).
T3 sequence (P08908 whole entry): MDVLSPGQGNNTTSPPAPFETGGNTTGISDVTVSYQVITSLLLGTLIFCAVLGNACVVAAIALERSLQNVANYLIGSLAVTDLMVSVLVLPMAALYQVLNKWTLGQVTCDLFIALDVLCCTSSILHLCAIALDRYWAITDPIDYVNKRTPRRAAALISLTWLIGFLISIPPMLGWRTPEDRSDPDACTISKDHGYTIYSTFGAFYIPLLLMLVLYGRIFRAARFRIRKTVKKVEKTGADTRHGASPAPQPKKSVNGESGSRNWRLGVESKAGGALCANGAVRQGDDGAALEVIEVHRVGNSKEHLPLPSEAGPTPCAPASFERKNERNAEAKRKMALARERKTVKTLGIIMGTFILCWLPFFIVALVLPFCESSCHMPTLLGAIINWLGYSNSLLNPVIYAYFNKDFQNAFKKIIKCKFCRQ
The data set is described as follows: (§2) Displacement of [3H]8OHDPAT from human 5HT1A receptor. The gist of the method:
as §1

Data set [6] concerns the target T4, 5-hydroxytryptamine receptor 1A (Homo sapiens) (UniProt P08908).
T4 sequence (whole entry): T3 sequence (P08908 whole entry)
The description is as §2. An outline of the steps: as §1

The target of data set [7] is T2, D(2) dopamine receptor. The data set is described as follows: Displacement of [3H]spiperone from human D2L receptor expressed in CHO cells at 100 nM. In kind it is cell-based.

T2 sequence (P14416 whole entry): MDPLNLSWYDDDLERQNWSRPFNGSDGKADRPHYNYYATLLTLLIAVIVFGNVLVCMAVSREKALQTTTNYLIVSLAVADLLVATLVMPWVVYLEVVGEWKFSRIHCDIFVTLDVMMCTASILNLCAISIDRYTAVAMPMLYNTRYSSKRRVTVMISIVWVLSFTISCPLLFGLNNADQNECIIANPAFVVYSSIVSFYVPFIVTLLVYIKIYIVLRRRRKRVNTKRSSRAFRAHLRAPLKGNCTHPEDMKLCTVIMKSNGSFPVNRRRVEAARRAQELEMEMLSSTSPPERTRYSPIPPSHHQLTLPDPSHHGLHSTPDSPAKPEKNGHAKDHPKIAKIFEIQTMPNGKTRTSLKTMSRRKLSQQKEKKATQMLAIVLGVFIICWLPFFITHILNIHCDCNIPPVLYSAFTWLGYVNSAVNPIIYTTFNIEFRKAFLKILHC
Chain of Voltage-gated inwardly rectifying potassium channel KCNH2 (Q12809 whole entry): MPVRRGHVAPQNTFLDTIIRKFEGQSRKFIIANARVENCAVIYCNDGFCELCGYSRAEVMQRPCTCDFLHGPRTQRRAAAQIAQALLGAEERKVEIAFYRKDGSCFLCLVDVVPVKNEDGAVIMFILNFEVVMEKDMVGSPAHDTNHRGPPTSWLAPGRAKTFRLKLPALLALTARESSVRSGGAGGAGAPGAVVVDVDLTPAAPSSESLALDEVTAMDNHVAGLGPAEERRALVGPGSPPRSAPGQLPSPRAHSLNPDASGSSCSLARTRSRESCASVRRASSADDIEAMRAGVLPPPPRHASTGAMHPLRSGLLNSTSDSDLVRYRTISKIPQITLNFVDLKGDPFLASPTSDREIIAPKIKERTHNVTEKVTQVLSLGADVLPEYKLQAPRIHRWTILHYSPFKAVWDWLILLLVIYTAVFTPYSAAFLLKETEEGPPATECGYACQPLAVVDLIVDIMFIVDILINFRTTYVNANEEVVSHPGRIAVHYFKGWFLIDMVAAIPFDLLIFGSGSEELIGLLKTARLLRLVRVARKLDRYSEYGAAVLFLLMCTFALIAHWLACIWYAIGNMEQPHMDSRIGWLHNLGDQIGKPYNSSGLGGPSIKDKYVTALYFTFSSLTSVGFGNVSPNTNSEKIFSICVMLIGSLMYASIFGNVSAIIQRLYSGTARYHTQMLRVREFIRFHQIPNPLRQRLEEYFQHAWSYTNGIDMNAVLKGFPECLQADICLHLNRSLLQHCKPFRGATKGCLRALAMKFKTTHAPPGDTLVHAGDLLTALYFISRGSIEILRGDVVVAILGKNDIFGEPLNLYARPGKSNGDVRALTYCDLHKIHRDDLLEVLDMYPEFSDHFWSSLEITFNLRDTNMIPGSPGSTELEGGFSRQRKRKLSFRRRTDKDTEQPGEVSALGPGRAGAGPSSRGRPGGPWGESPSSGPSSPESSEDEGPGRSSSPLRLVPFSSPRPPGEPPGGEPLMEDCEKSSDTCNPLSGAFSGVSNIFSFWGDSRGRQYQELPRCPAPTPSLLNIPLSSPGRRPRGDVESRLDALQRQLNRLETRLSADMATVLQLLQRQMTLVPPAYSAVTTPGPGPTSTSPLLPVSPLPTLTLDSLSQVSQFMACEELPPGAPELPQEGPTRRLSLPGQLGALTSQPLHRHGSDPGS
Chain of 5-hydroxytryptamine receptor 2A (P28223 whole entry): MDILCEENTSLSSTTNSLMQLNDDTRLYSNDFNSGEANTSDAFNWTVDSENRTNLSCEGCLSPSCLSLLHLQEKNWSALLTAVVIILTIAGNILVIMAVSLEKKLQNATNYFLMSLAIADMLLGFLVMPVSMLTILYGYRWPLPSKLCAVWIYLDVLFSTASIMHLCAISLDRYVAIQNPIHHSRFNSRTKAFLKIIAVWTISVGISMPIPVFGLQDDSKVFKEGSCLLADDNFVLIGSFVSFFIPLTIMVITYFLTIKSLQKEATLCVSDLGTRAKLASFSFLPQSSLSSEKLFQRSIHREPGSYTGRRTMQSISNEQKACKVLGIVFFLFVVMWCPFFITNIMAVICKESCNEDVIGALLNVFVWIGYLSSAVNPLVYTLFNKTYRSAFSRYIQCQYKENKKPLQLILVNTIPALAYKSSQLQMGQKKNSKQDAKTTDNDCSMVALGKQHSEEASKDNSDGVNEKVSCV

What is called Ki is a measure of affinity in units of concentration, obtained from inhibition or displacement. Lower therefore signals a stronger hold on the target. For `O=C(NC1CCc2ccc(CCN3CCN(c4nsc5ccccc45)CC3)cc21)c1ccco1` (centres undefined), the Ki in data set [1] was determined as 35 nM; in data set [2], 0.55 nM; in data set [3], 1.38 nM; on D(2) dopamine receptor [4], 5 nM; in data set [5] it was 7.9 nM.
For `O=C(NC1CCc2cc(CCN3CCN(c4nsc5ccccc45)CC3)ccc21)c1ccc(F)cc1` (centres undefined), the inhibitory constant (Ki) came out at 135 nM in data set [1]; 1.65 nM in data set [2]; 15.6 nM in data set [3]; 10 nM at D(2) dopamine receptor [4]; 7.8 nM in data set [5]. Moreover, the Intrinsic activity in data set [6] amounted to 60%.
On to `O=C(NC1CCc2ccc(CCN3CCN(c4nsc5ccccc45)CC3)cc21)c1ccccc1` (centres undefined), for which the inhibitory constant (Ki) in data set [2] stood at 4.75 nM; in data set [3] it was 10.9 nM; on D(2) dopamine receptor [4], 22 nM; in data set [5], 41.8 nM.
As for `O=C(NC1CCc2ccc(CCN3CCN(c4nsc5ccccc45)CC3)cc21)c1ccc(F)cc1` (centres undefined), the Ki in data set [1] is 78 nM; in data set [2], 2.45 nM; in data set [3], 10.3 nM; on D(2) dopamine receptor [4] it was 6 nM; in data set [5], 66.7 nM.
As to `CCC(=O)NC1CCc2cc(CCN3CCN(c4nsc5ccccc45)CC3)ccc21` (centres undefined), the inhibition constant (Ki) in data set [1] was found to be 184 nM; in data set [2] it was 0.25 nM; in data set [3], 0.45 nM; in data set [5], 2 nM. This molecule also displayed an Intrinsic activity in data set [6] of 60%. On D(2) dopamine receptor [7], this molecule registered an Activity of 21%.
With `CCCC(=O)NC1CCc2ccc(CCN3CCN(c4nsc5ccccc45)CC3)cc21` (centres undefined), the inhibition constant Ki in data set [2] is 0.45 nM; in data set [3], 3.96 nM; at D(2) dopamine receptor [4], 27 nM; in data set [5], 5.5 nM. This molecule returned an Intrinsic activity in data set [6] of 60%.
Taken in the same sequence, the figures for `O=C(Cc1ccccc1)NC1CCc2ccc(CCN3CCN(c4nsc5ccccc45)CC3)cc21` (centres undefined) were 0.04 nM, 5.27 nM, 26 nM, 20.9 nM and 60%.
For the molecule `CCC(=O)NC1CCc2ccc(CCN3CCN(c4nsc5ccccc45)CC3)cc21` (centres undefined), the inhibition constant Ki worked out at 164 nM in data set [1]; 0.01 nM in data set [2]; 3.03 nM in data set [3]; 34 nM at D(2) dopamine receptor [4]; 5 nM in data set [5].
`O=C(CCc1ccccc1)NC1CCc2ccc(CCN3CCN(c4nsc5ccccc45)CC3)cc21` (centres undefined): the Ki in data set [2] was determined as 0.95 nM; in data set [3], 10.3 nM; on D(2) dopamine receptor [4] it was 33 nM; in data set [5] it was 37.2 nM. The Intrinsic activity in data set [6] is 60%.
Taken in the same sequence, the figures for `O=C(NC1CCc2cc(CCN3CCN(c4nsc5ccccc45)CC3)ccc21)C(F)(F)F` (centres undefined) were 0.15 nM, 0.3 nM, 8 nM, 1 nM and 60%.
Take `O=C(NC1CCc2cc(CCN3CCN(c4nsc5ccccc45)CC3)ccc21)C1CC1` (centres undefined): the Ki in data set [1] came out at 137 nM; in data set [2], 0.45 nM; in data set [3], 0.73 nM; in data set [5], 2 nM. Besides, on D(2) dopamine receptor [7], the Activity was found to be 27%.
With `NC1CCc2ccc(CCN3CCN(c4nsc5ccccc45)CC3)cc21` (centres undefined), the Ki is 616 nM in data set [1]; 0.09 nM in data set [2]; 2.72 nM in data set [3]; 21 nM at D(2) dopamine receptor [4]; 2 nM in data set [5]. For the same molecule, the Intrinsic activity in data set [6] was 60%.
Regarding `CC(C)C(=O)NC1CCc2ccc(CCN3CCN(c4nsc5ccccc45)CC3)cc21` (centres undefined), the inhibitory constant (Ki) in data set [1] came to 278 nM; in data set [2], 0.75 nM; in data set [3], 3.61 nM; on D(2) dopamine receptor [4], 67 nM; in data set [5], 12 nM.
For the molecule `O=C(NC1CCc2ccc(CCN3CCN(c4nsc5ccccc45)CC3)cc21)C1CC1` (centres undefined), the Ki was found to be 35 nM in data set [1]; 0.3 nM in data set [2]; 2.22 nM in data set [3]; 21 nM on D(2) dopamine receptor [4]; 12 nM in data set [5]. In data set [6], this molecule had an Intrinsic activity of 60%.
In the case of `O=C(NC1CCc2ccc(CCN3CCN(c4nsc5ccccc45)CC3)cc21)c1cccnc1` (centres undefined), the inhibition constant Ki was determined as 358 nM in data set [1]; 0.95 nM in data set [2]; 3.31 nM in data set [3]; 6 nM at D(2) dopamine receptor [4]; 4.5 nM in data set [5].
Consider `O=C(NC1CCc2ccc(CCN3CCN(c4nsc5ccccc45)CC3)cc21)C(F)(F)F` (centres undefined), for which the inhibition constant Ki amounted to 101 nM in data set [1], 1.92 nM in data set [3], 10 nM on D(2) dopamine receptor [4] and 4.9 nM in data set [5].
Turning to `O=C1Cc2cc(CCN3CCN(c4nsc5ccccc45)CC3)c(Cl)cc2N1` [ZIPRASIDONE], the Activity result in data set [1] (human, hek293) is given as “Not Active”. In addition, the inhibition constant Ki was 0.5 nM in data set [3] and 4 nM in data set [5].
On to `CC(C)C(=O)NC1CCc2cc(CCN3CCN(c4nsc5ccccc45)CC3)ccc21` (centres undefined), for which the inhibition constant (Ki) in data set [1] is 219 nM; in data set [2], 0.65 nM; in data set [3] it was 0.49 nM; in data set [5] it was 1 nM. At D(2) dopamine receptor [7], this molecule had an Activity of 17%.
On to `O=C(NC1CCc2ccc(CCN3CCN(c4nsc5ccccc45)CC3)cc21)c1ccc(Cl)cc1` (centres undefined), for which the Ki in data set [1] was determined as 166 nM; in data set [2], 0.1 nM; in data set [3] it was 5.64 nM; at D(2) dopamine receptor [4], 5 nM; in data set [5] it was 56 nM. In addition, the Intrinsic activity in data set [6] was found to be 60%.
For the molecule `O=C(NC1CCc2cc(CCN3CCN(c4nsc5ccccc45)CC3)ccc21)c1cccnc1` (centres undefined), the Ki amounted to 202 nM in data set [1]; 0.68 nM in data set [2]; 17.4 nM in data set [3]; 5 nM at D(2) dopamine receptor [4]; 7.7 nM in data set [5]. This molecule showed an Intrinsic activity in data set [6] of 60%.
As for `CC(=O)NC1CCc2ccc(CCN3CCN(c4nsc5ccccc45)CC3)cc21` (centres undefined), the Ki in data set [1] stood at 885 nM; in data set [2], 0.01 nM; in data set [3], 1.34 nM; on D(2) dopamine receptor [4], 22 nM; in data set [5] it was 7.5 nM. Further, the Intrinsic activity in data set [6] amounted to 60%.
For the molecule `O=C(NC1CCc2ccc(CCN3CCN(c4nsc5ccccc45)CC3)cc21)c1ccno1` (centres undefined), the Ki in data set [1] worked out at 150 nM; in data set [2], 0.08 nM; in data set [3] it was 1.88 nM; in data set [5], 6.5 nM.
As for `CC(=O)NC1CCc2cc(CCN3CCN(c4nsc5ccccc45)CC3)ccc21` (centres undefined), the inhibitory constant (Ki) in data set [1] stood at 2200 nM; in data set [2], 0.33 nM; in data set [3] it was 3.18 nM; on D(2) dopamine receptor [4], 15 nM; in data set [5] it was 1.1 nM. The Intrinsic activity in data set [6] is 60%.
As for `Cc1ccc(C(=O)NC2CCc3ccc(CCN4CCN(c5nsc6ccccc56)CC4)cc32)cc1` (centres undefined), the Ki in data set [1] worked out at 194 nM; in data set [2], 3 nM; in data set [3] it was 13.5 nM; on D(2) dopamine receptor [4], 15 nM; in data set [5], 28.1 nM.
In the case of `CCCC(=O)NC1CCc2cc(CCN3CCN(c4nsc5ccccc45)CC3)ccc21` (centres undefined), the Ki is 269 nM in data set [1], 0.5 nM in data set [2], 0.9 nM in data set [3] and 2 nM in data set [5]. Moreover, the Intrinsic activity in data set [6] was determined as 60%. Moreover, at D(2) dopamine receptor [7], the Activity is 21%.
